Results taken from ChEMBL document CHEMBL4304743, “Discovery of ( E)- N1-(3-Fluorophenyl)- N3-(3-(2-(pyridin-2-yl)vinyl)-1 H-indazol-6-yl)malonamide (CHMFL-KIT-033) as a Novel c-KIT T670I Mutant Selective Kinase Inhibitor for Gastrointestinal Stromal Tumors (GISTs)” (J Med Chem, 2019).
Activity calls are given as the source filed them. No cut-off for these calls is given here.

What was measured:
[1] = test system: Mast/stem cell growth factor receptor Kit (Homo sapiens), P10721 [V654A]; assay: Inhibition of TEL fused c-KIT V654A mutant (unknown origin) transfected in mouse BAF3 cells assessed as growth inhibition after 72 hrs by CCK8 assay; format: cell-based
How it was run: (§1)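 Tel-c-KIT-transformed BaF3 lines (IL-3 independent) kept in RPMI 1640 with 10% FBS, 2% L-glutamine and pen/strep. Cells at 1.5 to 5 × 10^4 cells/mL mixed with graded compound and incubated 72 h at 37 °C, 5% CO2. Viability by CCK-8 absorbance at 450 nm, normalized to DMSO. GI50 from dose–response fit.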

[2] = test system: Mast/stem cell growth factor receptor Kit (Homo sapiens), P10721 [D816V]; assay: Inhibition of TEL fused c-KIT D816V mutant (unknown origin) transfected in mouse BAF3 cells assessed as growth inhibition after 72 hrs by CCK8 assay; format: cell-based; how it was run: as §1
[3] = test system: Mast/stem cell growth factor receptor Kit (Homo sapiens), P10721 [D820E]; assay: Inhibition of TEL fused c-KIT D820E mutant (unknown origin) transfected in mouse BAF3 cells assessed as growth inhibition after 72 hrs by CCK8 assay; format: cell-based; how it was run: as §1
[4] = molecular target: Serine/threonine-protein kinase PAK 2 (Homo sapiens, UniProt Q13177); assay: Inhibition of wild-type human partial length PAK2 (P151 to R525 residues) expressed in bacterial expression system after 1 hr by Z-LYTE assay
GISTT1 [5] = assay: Antiproliferative activity against human GISTT1 cells harboring c-KIT 560 to 578 deletion/T670I double mutant incubated for 72 hrs by CCK8 assay; format: functional; details: GISTT1, 72 h
How it was run: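 Adherent GIST cells seeded at 1.5-5 × 10^4 cells/mL and left overnight at 37 °C, 5% CO2. Medium then replaced with medium holding serial compound dilutions; 72 h incubation. Viability by CCK-8, absorbance at 450 nm, normalized to DMSO control; GI50 from dose-response fit.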

[6] = test system: Mast/stem cell growth factor receptor Kit (Homo sapiens), P10721 [UNDEFINED MUTATION]; assay: Inhibition of c-KIT 560 to 578 deletion/T670I double mutant in human GIST5R cells assessed as reduction in c-KIT autophosphorylation at Y719 residue at 0.1 uM to 3 uM after 1 hr by Western blot analysis; format: cell-based
How it was run: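 Serial compound dilutions applied for 1 h to GIST-T1, GIST-T1-T670I (CRISPR/Cas9 T670I knock-in, clone confirmed by Sanger sequencing) or GIST-5R cells in DMEM with 10% FBS. Cells then lysed and phospho-proteins detected by standard Western blotting.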

GISTT1 [7] = assay: Induction of apoptosis in human GISTT1 cells harboring c-KIT 560 to 578 deletion mutant assessed as increase in cleaved PARP level after 24 hrs by Western blot analysis; format: functional, cell-based
How it was run: (§2)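 GIST cells grown in DMEM with 10% FBS, treated 24 h with serially diluted compound; apoptosis read by Western blot for PARP, with GAPDH as loading control.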

Homo sapiens = species on record: Homo sapiens; assay: Induction of apoptosis in human GIST5R cells harboring c-KIT 560 to 578 deletion/T670I double mutant assessed as increase in cleaved PARP level after 24 hrs by Western blot analysis; format: functional, cell-based; how it was run: as §2
GISTT1 [8] = assay: Induction of cell cycle arrest in human GISTT1 cells harboring c-KIT 560 to 578 deletion mutant after 24 hrs; format: functional, cell-based
[9] = Apparent clearance in Sprague-Dawley rat at 1 mg/kg, iv measured after 2 to 720 mins by LC-tandem mass spectrometry analysis; format: ADME, organism-based; details: in vivo, read-out: CL(app) (converted)
How it was run: (§3)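 Male Sprague-Dawley rats (190-210 g), fasted 12 h, randomized into two groups: 1 mg/kg i.v. or 10 mg/kg p.o., both formulated in 10% DMSO/90% of 5% glucose water. Blood sampled at 2-720 min (i.v.) or 5-720 min (p.o.). Plasma protein-precipitated with methanol, caffeine internal standard, LC-MS/MS. Noncompartmental analysis; triplicate, ±SD.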

[10] = Apparent clearance in Sprague-Dawley rat at 10 mg/kg, po measured after 5 to 720 mins by LC-tandem mass spectrometry analysis; format: ADME, organism-based; details: in vivo, read-out: CL(app) (converted); how it was run: as §3
[11] = AUC (0 to infinity) in mouse at 1 mg/kg, iv measured after 2 to 720 mins by LC-tandem mass spectrometry analysis; format: ADME, organism-based; design: dose 1 mg/kg, time infinity, route intravenous; details: in vivo
How it was run: (§4)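 Mice dosed 1 mg/kg i.v. or 10 mg/kg p.o.; plasma drug levels by LC-MS/MS, parameters by noncompartmental analysis; values not from triplicate testing.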

[12] = Apparent volume of distribution in mouse at 1 mg/kg, iv measured after 2 to 720 mins by LC-tandem mass spectrometry analysis; format: ADME, organism-based; details: in vivo, read-out: Vz; how it was run: as §4
[13] = Apparent clearance in mouse at 1 mg/kg, iv measured after 2 to 720 mins by LC-tandem mass spectrometry analysis; format: ADME, organism-based; details: in vivo, read-out: CL(app) (converted); how it was run: as §4
[14] = Cmax in mouse at 1 mg/kg, iv measured after 2 to 720 mins by LC-tandem mass spectrometry analysis; format: ADME, organism-based; design: dose 1 mg/kg, route intravenous; details: in vivo; how it was run: as §4
[15] = AUC (0 to infinity) in mouse at 10 mg/kg, po measured after 5 to 720 mins by LC-tandem mass spectrometry analysis; format: ADME, organism-based; design: dose 10 mg/kg, route oral, time infinity; details: in vivo; how it was run: as §4
Mus musculus [16] = assay: Inhibition of AKT phosphorylation at […] residue in tumor of human GIST5R cells xenografted in nude mouse at 100 mg/kg, po administered as single dose and measured at 2 hrs; format: functional, organism-based
How it was run: (§5)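 Female nu/nu mice bearing subcutaneous GIST-5R tumors (cells in Matrigel, right flank) given one oral dose of 100 mg/kg in 0.5% methylcellulose/0.4% Tween80. Tumors collected over a 2 h time course. p-c-KIT, p-ERK and p-AKT measured alongside plasma drug levels.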

Mus musculus [17] = assay: Inhibition of c-KIT phosphorylation at Y703 residue in tumor of human GIST5R cells xenografted in nude mouse at 100 mg/kg, po administered as single dose and measured after 2 hrs; format: functional, organism-based; how it was run: as §5
Mus musculus [18] = assay: Effect on body weight in nude mouse xenografted with human GIST5R cells at 25 to 100 mg/kg, po administered […] via gavage for 28 days; format: ADME, organism-based; details: in vivo, 672 h
How it was run: (§6)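 Female nu/nu mice (5 weeks old) given subcutaneous right-flank GIST-5R cells in Matrigel. Dosing began at tumors of 200-400 mm3; randomized, 4 mice per group. Daily oral dosing (QD) at 25, 50 or 100 mg/kg in 0.5% methylcellulose/0.4% Tween80, or vehicle alone, for 28 days. Body weight and tumor volume, (W²×L)/2, measured daily; mean±SEM.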

[19] = Antitumor activity against human GIST5R cells xenografted in nude mouse assessed as tumor weight at 100 mg/kg, po administered […] via gavage for 28 days (reference value: 0.59g); format: functional; how it was run: as §6

Sequence of Serine/threonine-protein kinase PAK 2 (Q13177 whole entry, the tested form may be a part): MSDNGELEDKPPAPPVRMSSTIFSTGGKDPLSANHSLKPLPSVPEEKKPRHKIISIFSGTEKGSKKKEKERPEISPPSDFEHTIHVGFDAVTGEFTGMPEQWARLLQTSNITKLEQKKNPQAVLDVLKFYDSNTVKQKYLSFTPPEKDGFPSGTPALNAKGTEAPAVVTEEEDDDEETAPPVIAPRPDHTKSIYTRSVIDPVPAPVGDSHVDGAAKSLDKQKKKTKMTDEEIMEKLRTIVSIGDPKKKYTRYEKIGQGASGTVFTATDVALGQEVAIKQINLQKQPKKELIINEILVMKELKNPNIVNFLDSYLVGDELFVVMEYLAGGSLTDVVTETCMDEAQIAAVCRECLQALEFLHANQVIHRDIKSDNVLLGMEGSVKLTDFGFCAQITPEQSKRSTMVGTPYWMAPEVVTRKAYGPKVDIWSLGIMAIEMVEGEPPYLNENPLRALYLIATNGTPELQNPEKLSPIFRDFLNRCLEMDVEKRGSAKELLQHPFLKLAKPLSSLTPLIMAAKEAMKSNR
Sequence of Mast/stem cell growth factor receptor Kit (Homo sapiens), P10721 [V654A] (P10721 whole entry V654A, the tested form may be a part): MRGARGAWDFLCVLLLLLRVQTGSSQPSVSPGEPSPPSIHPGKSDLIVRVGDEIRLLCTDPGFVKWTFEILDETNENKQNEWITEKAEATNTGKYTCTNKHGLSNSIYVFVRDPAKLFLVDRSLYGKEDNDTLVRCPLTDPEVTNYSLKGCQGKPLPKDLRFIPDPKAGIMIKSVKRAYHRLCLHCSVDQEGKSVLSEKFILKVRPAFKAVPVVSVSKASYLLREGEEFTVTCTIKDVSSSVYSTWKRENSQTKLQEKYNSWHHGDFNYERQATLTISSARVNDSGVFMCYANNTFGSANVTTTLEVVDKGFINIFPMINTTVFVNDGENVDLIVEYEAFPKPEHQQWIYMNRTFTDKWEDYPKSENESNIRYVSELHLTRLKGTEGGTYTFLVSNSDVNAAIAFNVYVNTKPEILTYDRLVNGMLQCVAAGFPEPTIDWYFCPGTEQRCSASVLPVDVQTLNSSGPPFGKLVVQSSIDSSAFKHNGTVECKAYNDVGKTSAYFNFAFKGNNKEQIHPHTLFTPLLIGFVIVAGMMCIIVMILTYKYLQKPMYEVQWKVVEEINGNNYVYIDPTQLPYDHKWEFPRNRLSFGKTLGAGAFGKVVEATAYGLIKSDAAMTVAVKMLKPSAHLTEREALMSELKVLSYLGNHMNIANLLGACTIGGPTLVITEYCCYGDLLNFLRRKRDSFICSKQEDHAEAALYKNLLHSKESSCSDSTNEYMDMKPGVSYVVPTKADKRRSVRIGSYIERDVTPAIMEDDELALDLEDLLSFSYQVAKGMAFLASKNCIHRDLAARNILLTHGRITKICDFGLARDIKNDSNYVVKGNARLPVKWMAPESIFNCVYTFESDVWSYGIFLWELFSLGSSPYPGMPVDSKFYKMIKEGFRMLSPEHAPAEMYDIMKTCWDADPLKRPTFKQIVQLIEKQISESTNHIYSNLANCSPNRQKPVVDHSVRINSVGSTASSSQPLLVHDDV
Sequence of Mast/stem cell growth factor receptor Kit (Homo sapiens), P10721 [D820E] (P10721 whole entry D820E, the tested form may be a part): as the sequence (P10721 whole entry V654A, the tested form may be a part) above, with A654V, D820E counted along it
Sequence of Mast/stem cell growth factor receptor Kit (Homo sapiens), P10721 [D816V] (P10721 whole entry D816V, the tested form may be a part): as the sequence (P10721 whole entry V654A, the tested form may be a part) above, with A654V, D816V counted along it
Sequence of Mast/stem cell growth factor receptor Kit (Homo sapiens), P10721 [UNDEFINED MUTATION] (P10721 whole entry, looked up, stated change not applied): as the sequence (P10721 whole entry V654A, the tested form may be a part) above, with A654V counted along it

O=C(CC(=O)Nc1ccc2c(/C=C/c3ccccn3)n[nH]c2c1)Nc1cccc(F)c1 gave a GI50 [1] of 525 nM, a GI50 [2] of 3460 nM and a GI50 [3] of 868 nM. For the same molecule, the IC50 [4] was > 10000 nM, the GI50 (GISTT1 [5]) was 288 nM and the inhibition [6] was “Active”. The Activity (GISTT1 [7]) was “Dose-dependent effect”, the Activity (Homo sapiens) was “Dose-dependent effect” and the Activity (GISTT1 [8]) was “Dose-dependent effect”. For the same molecule, the clearance [9] was 55 mL/min/kg, the CL/F [10] was 207 mL/min/kg and the AUC(0-inf) [11] was 901 ng·h/mL. It also gave a Vd [12] of 5.7 L/kg, a clearance [13] of 18.3 mL/min/kg and a Cmax [14] of 3020 ng/mL. The AUC(0-inf) [15] was 1480 ng·h/mL, the inhibition (Mus musculus [16]) was “Active” and the inhibition (Mus musculus [17]) was “inactive”. The Activity (Mus musculus [18]) was “Non-Toxic” and the Activity [19] was 0.1 g.
